Data: ChEMBL document CHEMBL1128234, “Isothiocyanate-substituted benzyl ether opioid receptor ligands derived from 6 beta-naltrexol” (J Med Chem, 1995)

How the values were obtained:
[1] = molecular target: Kappa-type opioid receptor (Cavia porcellus) (UniProt P41144); assay: Irreversible binding affinity at Opioid receptor kappa 1 was evaluated as % of control specific binding remaining washed at concentration of 20 (nM) using [3H]U-69593 radioligand
Outline: (§1)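 Diluted guinea pig brain homogenate is exposed to ligand for 60 min at 25 °C; protected samples are first preincubated 15 min at 37 °C with 1 naloxone. Washed samples are diluted in ice-cold Tris pH 7.4, spun at 10000g for 15 min at 4 °C, then resuspended and incubated 15 min at 37 °C, twice. Read-out is standard radioligand binding, expressed as % of recovery-sample specific binding. Test ligands run in triplicate; reference averaged over three assays.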

[2] = molecular target: Mu-type opioid receptor (Cavia porcellus) (UniProt P97266); assay: Irreversible binding affinity at mu-receptor was evaluated as % of control specific binding remaining unwashed at concentration of 30 (nM) using [3H]DAMGO radioligand
Sequence of Mu-type opioid receptor (Cavia porcellus) (P97266 whole entry): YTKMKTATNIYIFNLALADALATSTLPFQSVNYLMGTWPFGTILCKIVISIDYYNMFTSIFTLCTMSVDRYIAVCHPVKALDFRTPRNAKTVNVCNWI
Outline: (§2)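 Guinea pig brain homogenate (less cerebellum) in 0.05 M Trizma pH 7.4, diluted 1:60. It was incubated with ligand 60 min at 25 °C, then diluted in ice-cold buffer and centrifuged 10000g. Washed samples were resuspended in buffer, incubated 15 min at 37 °C and recentrifuged. Binding used 1.0 nM [3H]DAMGO for 60 min at 25 °C, with filtration and counting. Nonspecific binding was set with 10 µM naloxone. Triplicates; % specific binding was taken relative to recovery controls.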

[3] = molecular target: Kappa-type opioid receptor (Cavia porcellus) (UniProt P41144); assay: Irreversible binding affinity at Opioid receptor kappa 1 was evaluated as % of control specific binding remaining protected at concentration of 20 (nM) using [3H]U-69593 radioligand; outline: as §1
[4] = molecular target: Mu-type opioid receptor (Cavia porcellus) (UniProt P97266); assay: Irreversible binding affinity at mu-receptor was evaluated as % of control specific binding remaining washed at concentration of 30 (nM) using [3H]DAMGO radioligand; outline: as §2
[5] = molecular target: Kappa-type opioid receptor (Cavia porcellus, UniProt P41144); assay: Inhibitory concentration against Opioid receptor kappa 1 using [3H]- U-69,593 radioligand
Sequence of Kappa-type opioid receptor (P41144 whole entry): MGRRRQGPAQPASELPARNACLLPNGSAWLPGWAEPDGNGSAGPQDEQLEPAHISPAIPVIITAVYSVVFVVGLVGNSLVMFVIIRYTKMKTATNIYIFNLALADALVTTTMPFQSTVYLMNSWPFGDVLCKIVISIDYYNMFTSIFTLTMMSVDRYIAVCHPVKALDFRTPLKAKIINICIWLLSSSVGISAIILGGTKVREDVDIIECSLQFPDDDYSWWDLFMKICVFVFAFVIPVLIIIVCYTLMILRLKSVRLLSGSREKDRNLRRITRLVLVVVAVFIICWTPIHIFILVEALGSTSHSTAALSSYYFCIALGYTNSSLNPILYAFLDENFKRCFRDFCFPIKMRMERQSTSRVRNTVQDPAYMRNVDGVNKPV
Outline: (§3)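 Guinea pig brain (minus cerebellum) homogenate in 0.05 M Tris pH 7.4, diluted 1:60 (0.8-1.5 mg protein/ml). Ligand tested in duplicate at nine concentrations; 60 min at 25 °C. Nonspecific binding defined with naloxone. Filtration, ice-cold buffer rinse, scintillation counting.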

[6] = molecular target: Mu-type opioid receptor (Cavia porcellus, UniProt P97266); assay: Inhibitory concentration was determined against Opioid receptor mu 1 using [3H]- DAMGO radioligand; outline: as §3
Sequence of Mu-type opioid receptor (P97266 whole entry): as the sequence (P97266 whole entry) above

[7] = molecular target: Mu-type opioid receptor (Cavia porcellus) (UniProt P97266); assay: Irreversible binding affinity at mu-receptor was evaluated as % of control specific binding remaining washed at concentration of 50 (nM) using [3H]DAMGO radioligand; outline: as §2
[8] = molecular target: Mu-type opioid receptor (Cavia porcellus) (UniProt P97266); assay: Irreversible binding affinity at mu-receptor was evaluated as % of control specific binding remaining protected at concentration of 50 (nM) using [3H]DAMGO radioligand; outline: as §1
[9] = molecular target: Mu-type opioid receptor (Cavia porcellus) (UniProt P97266); assay: Irreversible binding affinity at mu-receptor was evaluated as % of control specific binding remaining unwashed at concentration of 50 (nM) using [3H]DAMGO radioligand; outline: as §2
[10] = molecular target: Kappa-type opioid receptor (Cavia porcellus) (UniProt P41144); assay: Irreversible binding affinity at Opioid receptor kappa 1 was evaluated as % of control specific binding remaining unwashed at concentration of 20 (nM) using [3H]U-69593 radioligand; outline: as §1
[11] = molecular target: Mu-type opioid receptor (Cavia porcellus) (UniProt P97266); assay: Irreversible binding affinity at mu-receptor was evaluated as % of control specific binding remaining protected at concentration of 30 (nM) using [3H]DAMGO radioligand; outline: as §1
[12] = molecular target: Kappa-type opioid receptor (Cavia porcellus) (UniProt P41144); assay: Irreversible binding affinity at Opioid receptor kappa 1 was evaluated as % of control specific binding remaining unwashed at concentration of 40 (nM) using [3H]U-69593 radioligand; outline: as §1
[13] = molecular target: Kappa-type opioid receptor (Cavia porcellus) (UniProt P41144); assay: Irreversible binding affinity at Opioid receptor kappa 1 was evaluated as % of control specific binding remaining washed at concentration of 40 (nM) using [3H]U-69593 radioligand; outline: as §1
[14] = molecular target: Kappa-type opioid receptor (Cavia porcellus) (UniProt P41144); assay: Irreversible binding affinity at Opioid receptor kappa 1 was evaluated as % of control specific binding remaining protected at concentration of 40 (nM) using [3H]U-69593 radioligand; outline: as §1
[15] = molecular target: Opioid receptors; mu/kappa/delta; assay: Inhibitory concentration was determined against Opioid receptors using [3H]- bremazocine radioligand; format: protein assay, Cavia porcellus; outline: as §3
[16] = molecular target: Mu-type opioid receptor (Cavia porcellus) (UniProt P97266); assay: Irreversible binding affinity at mu-receptor was evaluated as % of control specific binding remaining washed at concentration of 5 (nM) using [3H]-DAMGO radioligand; outline: as §2
[17] = molecular target: Mu-type opioid receptor (Cavia porcellus) (UniProt P97266); assay: Irreversible binding affinity at mu-receptor was evaluated as % of control specific binding remaining washed at concentration of 2.5 (nM) using [3H]DAMGO radioligand; outline: as §2
[18] = molecular target: Kappa-type opioid receptor (Cavia porcellus) (UniProt P41144); assay: Irreversible binding affinity at Opioid receptor kappa 1 was evaluated as % of control specific binding remaining washed at concentration of 30 (nM) using [3H]U-69593 radioligand; outline: as §1
[19] = molecular target: Kappa-type opioid receptor (Cavia porcellus) (UniProt P41144); assay: Irreversible binding affinity at Opioid receptor kappa 1 was evaluated as % of control specific binding remaining protected at concentration of 30 (nM) using [3H]U-69593 radioligand; outline: as §1
[20] = molecular target: Kappa-type opioid receptor (Cavia porcellus) (UniProt P41144); assay: Irreversible binding affinity at Opioid receptor kappa 1 was evaluated as % of control specific binding remaining unwashed at concentration of 30 (nM) using [3H]U-69593 radioligand; outline: as §1
[21] = molecular target: Kappa-type opioid receptor (Cavia porcellus) (UniProt P41144); assay: Irreversible binding affinity at Opioid receptor kappa 1 was evaluated as % of control specific binding remaining unwashed at concentration of 42 (nM) using [3H]U-69593 radioligand; outline: as §1
[22] = molecular target: Kappa-type opioid receptor (Cavia porcellus) (UniProt P41144); assay: Irreversible binding affinity at Opioid receptor kappa 1 was evaluated as % of control specific binding remaining protected at concentration of 42 (nM) using [3H]U-69593 radioligand; outline: as §1
[23] = molecular target: Mu-type opioid receptor (Cavia porcellus) (UniProt P97266); assay: Irreversible binding affinity at mu-receptor was evaluated as % of control specific binding remaining protected at concentration of 5 (nM) using [3H]-DAMGO radioligand; outline: as §1
[24] = molecular target: Kappa-type opioid receptor (Cavia porcellus) (UniProt P41144); assay: Irreversible binding affinity at Opioid receptor kappa 1 was evaluated as % of control specific binding remaining washed at concentration of 42 (nM) using [3H]U-69593 radioligand; outline: as §1
[25] = molecular target: Mu-type opioid receptor (Cavia porcellus) (UniProt P97266); assay: Irreversible binding affinity at mu-receptor was evaluated as % of control specific binding remaining protected at concentration of 2.5 (nM) using [3H]DAMGO radioligand; outline: as §1
[26] = molecular target: Mu-type opioid receptor (Cavia porcellus) (UniProt P97266); assay: Irreversible binding affinity at mu-receptor was evaluated as % of control specific binding remaining unwashed at concentration of 2.5 (nM) using [3H]DAMGO radioligand; outline: as §1
[27] = molecular target: Mu-type opioid receptor (Cavia porcellus) (UniProt P97266); assay: Irreversible binding affinity at mu-receptor was evaluated as % of control specific binding remaining unwashed at concentration of 5 (nM) using [3H]DAMGO radioligand; outline: as §2
[28] = molecular target: Kappa-type opioid receptor (Cavia porcellus) (UniProt P41144); assay: Irreversible binding affinity at Opioid receptor kappa 1 was evaluated as % of control specific binding remaining protected at concentration of 150 (nM) using [3H]U-69593 radioligand; outline: as §1
[29] = molecular target: Kappa-type opioid receptor (Cavia porcellus) (UniProt P41144); assay: Irreversible binding affinity at Opioid receptor kappa 1 was evaluated as % of control specific binding remaining washed at concentration of 150 (nM) using [3H]U-69593 radioligand; outline: as §1

Sequence of Kappa-type opioid receptor (Cavia porcellus) (P41144 whole entry): as the sequence (P41144 whole entry) above

| Compound | Control [1] | Control [3] | IC50 [5] | IC50 [6] | Control [10] | IC50 [15] | Control [18] | Control [19] | Control [20] | further results |
| --- | --- | --- | --- | --- | --- | --- | --- | --- | --- | --- |
| Oc1ccc2c3c1O[C@H]1[C@H](OCc4ccc(CN=C=S)cc4)CC[C@@]4(O)C(C2)N(CC2CC2)CCC314 (some centres undefined) | 68% | 95% | 7.4 nM | 11 nM | 61% | 21 nM | – | – | – | Control [2]: 59%; Control [4]: 56%; Control [7]: 58%; Control [8]: 60%; Control [9]: 22%; Control [11]: 67%; Control [12]: 32%; Control [13]: 58%; Control [14]: 64% |
| Oc1ccc2c3c1O[C@H]1[C@H](OCc4ccccc4N=C=S)CC[C@@]4(O)C(C2)N(CC2CC2)CCC314 (some centres undefined) | – | – | 8.2 nM | 0.8 nM | – | 8.8 nM | 35% | 55% | 36% | Control [16]: 15%; Control [17]: 40%; Control [21]: 13%; Control [22]: 40%; Control [23]: 36%; Control [24]: 21%; Control [25]: 68%; Control [26]: 47%; Control [27]: 7% |
| Oc1ccc2c3c1O[C@H]1[C@H](OCc4ccccc4CN=C=S)CC[C@@]4(O)C(C2)N(CC2CC2)CCC314 (some centres undefined) | – | – | 43 nM | 20 nM | – | 69 nM | – | – | – | Control [28]: 45%; Control [29]: 35% |
| Oc1ccc2c3c1O[C@H]1[C@H](OCc4cccc(CN=C=S)c4)CC[C@@]4(O)C(C2)N(CC2CC2)CCC314 (some centres undefined) | 68% | 94% | 6 nM | 19 nM | 56% | 24 nM | 58% | 73% | 22% | – |
